Among the data in ChEMBL document CHEMBL5674889, “Enhanced JunD/RSK3 signalling due to loss of BRD4/FOXD3/miR-548d-3p axis determines BET inhibition resistance” (2020) are Activity values, retold here.

The source made the active and inactive calls. The calls are words filed in the database; no cut-off is given here.

The target in assay [1] is T1, Transcription factor JunD (Homo sapiens) (UniProt P17535).
T1 sequence (whole entry): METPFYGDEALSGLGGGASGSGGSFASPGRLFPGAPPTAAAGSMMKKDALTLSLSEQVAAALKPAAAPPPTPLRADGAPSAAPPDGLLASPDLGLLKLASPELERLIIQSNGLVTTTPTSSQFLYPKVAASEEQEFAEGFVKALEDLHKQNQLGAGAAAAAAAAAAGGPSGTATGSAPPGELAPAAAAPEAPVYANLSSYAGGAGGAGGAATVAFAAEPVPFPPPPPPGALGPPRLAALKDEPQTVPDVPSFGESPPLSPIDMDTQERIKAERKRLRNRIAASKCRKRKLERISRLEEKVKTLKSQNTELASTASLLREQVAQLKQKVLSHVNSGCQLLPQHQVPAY
In words: Binding affinity of JunD in human BT-549 cells assessed RPS6KA2 expression at 1 uM for 24 hrs by ChIP analysis. Type of assay: cell-based.

The test system of assay [2] is BT-549. Nature of the assay: Antiproliferative activity in human RPS6KA2-knockdown BT-549 cells assessed as cell viability at 1 uM for 48 hrs by CellTiter-Glo luminescent cell viability assay. The assay is classed as functional, cell-based. The essentials: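 CellTiter-Glo viability: stable overexpressing or shRNA clones (puromycin 1.0 μg/ml selection) seeded 3000 cells/well, adhered overnight, then exposed to 1 μM for 48 h. Luminescence is background-subtracted and normalised to DMSO-treated control. Triplicates, mean ± SD, one-way ANOVA. MDA-MB-231 cells are kept in DMEM and BT549 in RPMI-1640, each with 10% FBS.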
In general terms: In ATP-based viability assays light output follows the ATP content of the culture.

Assay [3] relates to BT-549. Nature of the assay: Downregulation of miR-548d-3p expression in human BT-549 cells at 1 uM by real-time PCR analysis. Type of assay: functional, cell-based. Background: Quantitative PCR measures a nucleic acid by following its amplification.
Assay [4] deals with BT-549. In words: Antiproliferative activity in human JUND-knockdown BT-549 cells assessed as stronger tumor sphere formation at 1 uM by tumor sphere assay. The assay is classed as functional, cell-based.
In assay [5] the test system is MDA-MB-231. Nature of the assay: Effect on induction of RPS6KA2 transcription in human MDA-MB-231 cells assessed as enhanced luciferase activity at 1 uM for 6 hrs by Luciferase reporter assay. The assay is classed as functional, cell-based. A digest of the protocol: (§1)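 Control or JunD-shRNA BLBC cells were transfected with the RPS6KA2 enhancer luciferase reporter (FuGene 6, 24 h) and then treated with DMSO or JQ1 1 μM for 6 h. Dual-luciferase read-out given as fold induction over vector control. Three experiments in triplicate.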

The subject of assay [6] is BT-474. Nature of the assay: Antiproliferative activity in human FOXD3-overexpressing BT-474 cells assessed as cell growth at 1 uM by CCK-8 assay. Type of assay: functional, cell-based. On the technique in general: Formazan colour is commonly taken as a measure of viable cells.
The subject of assay [7] is MDA-MB-231. Nature of the assay: Induction of apoptosis in human MDA-MB-231 cells over expressing RSK3 assessed as early apoptotic cells at 1 uM by Annexin V-FITC flow cytometric analysis (reference value: 3.85%). Type of assay: functional. A digest of the protocol: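 Stable clones (vector, RSK3-overexpressing or RPS6KA2-knockdown) treated ± JQ1 1 μM. Cells washed twice in PBS, resuspended at 1 × 10^6 cells/ml in binding buffer, stained with Annexin V-FITC and propidium iodide for 10 min at room temperature in the dark, then read by flow cytometry. Three independent experiments; one-way ANOVA.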

In assay [8] the test system is BT-549. Nature of the assay: Antiproliferative activity in human JUND-overexpressing BT-549 cells assessed as tumor sphere formation at 1 uM by Tumor sphere assay. The assay is classed as functional, cell-based.
Assay [9] has as its system MDA-MB-231. In words: Effect on human MDA-MB-231 cells assessed as RSK3 protein expression at 1 uM for 24 hrs by Western blot analysis. Type of assay: functional, cell-based. The essentials:
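Western blot for RSK3 in MDA-MB-231 and BT549 cells treated with DMSO or 1 μM for 0, 12 and 24 h. Antibody used at 1:1000.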

In assay [10] the test system is BT-549. In words: Effect on human RPS6KA2-knockdown BT-549 cells assessed as inhibition tumor sphere formation at 1 uM by Tumor sphere assay. The assay is classed as functional, cell-based.
In assay [11] the test system is MDA-MB-231. In words: Antiproliferative activity in human MDA-MB-231 cells assessed as cell growth in the presence of miR-548d-3p at 1 uM by CCK-8 assay. Type of assay: functional, cell-based. A digest of the protocol: (§2)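 BLBC cells transfected with miR-548d-3p mimic or inhibitor, with or without JQ1; growth read by CCK-8 assay relative to DMSO-treated control, seeded at 3000/well. Triplicates, mean ± SD, one-way ANOVA.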

In assay [12] the test system is BT-549. Nature of the assay: Antiproliferative activity in human BT-549 cells assessed as cell growth inhibition for 48 hrs in the presence of […] at 1 uM by CCK-8 assay. The assay is classed as functional, cell-based.
For assay [13], the system named is BT-549. Nature of the assay: Antiproliferative activity in human BT-549 cells assessed as cell growth in the presence of EAI045 at 1 uM by CellTiter-Glo luminescent cell viability assay. Type of assay: functional, cell-based. The essentials: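 BLBC cells seeded at 3000/well, adhered overnight, then exposed to JQ1 (1 μM) with or without an EGFR inhibitor (1 μM) for 48 h; control and RPS6KA2-shRNA clones tested. Viability by CellTiter-Glo luminescence, background-subtracted and normalized to DMSO-treated control; triplicates, mean ± SD, one-way ANOVA against JQ1 alone.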

Assay [14] relates to BT-549. In words: Effect on induction of RPS6KA2 transcription in human BT-549 cells assessed as enhanced luciferase activity at 1 uM for 6 hrs by Luciferase reporter assay. The assay is classed as functional, cell-based. The essentials: as §1
The test system of assay [15] is MDA-MB-231. Nature of the assay: Antiproliferative activity in human MDA-MB-231 cells assessed as inhibited cell growth in the presence of osimertinib at 1 uM for 48 hrs by CCK-8 assay. The assay is classed as functional, cell-based. The essentials: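 Cells seeded 3000/well, adhered overnight, treated with JQ1 (1 μM) with or without osimertinib (1 μM) for 48 h; growth by CCK-8 kit, normalized to DMSO-treated control; triplicates, mean ± SD, one-way ANOVA.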

Assay [16] relates to MDA-MB-231. In words: Antiproliferative activity in human MDA-MB-231 cells assessed as cell growth inhibition for 48 hrs in the presence of […] at 1 uM by CCK-8 assay. Type of assay: functional, cell-based.
The test system of assay [17] is BT-549. In words: Effect on human RPS6KA2 knockdown BT-549 cells assessed as RSK3 protein expression at 1 uM for 24 hrs by Western blot analysis. The assay is classed as functional, cell-based.
The subject of assay [18] is HEK-293T. Nature of the assay: Effect on induction of RPS6KA2 transcription in human HEK293T cells transfected with RPS6KA2 assessed as luciferase activity at 1 uM for 6 hrs by Luciferase reporter assay. Type of assay: functional, cell-based. The essentials:
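HEK293T were transfected with wild-type or mutant RPS6KA2 enhancer luciferase construct, ± JUND co-transfection (FuGene 6, 24 h). Cells then treated with DMSO or JQ1 1 μM for 6 h. Dual-luciferase activity expressed as fold over vector control; three experiments in triplicate.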

For assay [19], the target named is T1, Transcription factor JunD (Homo sapiens). In words: Binding affinity to JunD in human MDA-MB-231 cells assessed RPS6KA2 expression at 1 uM for 24 hrs by ChIP analysis. Type of assay: cell-based.
The test system of assay [20] is MDA-MB-231. In words: Effect on human RPS6KA2 transfected MDA-MB-231 cells by measuring luciferase activity at 20 uM by Luciferase reporter assay. The assay is classed as functional, cell-based.
In assay [21] the test system is MDA-MB-231. Nature of the assay: Antiproliferative activity in human MDA-MB-231 cells assessed as cell growth in the presence of miR-548d-3p inhibitor at 1 uM by CCK-8 assay. Type of assay: functional, cell-based. A digest of the protocol: as §2

In the case of `Cc1sc2c(c1C)C(c1ccc(Cl)cc1)=N[C@@H](CC(=O)OC(C)(C)C)c1nnc(C)n1-2`, the result in assay [1], in [2], in [3], in [4], in assay [5] and in [6] was Active. The outcome in assay [8], in assay [9], in assay [10], in assay [11], in assay [12] and in assay [13] was Active. The outcome in [14], in assay [15], in assay [16], in assay [17], in [18] and in [19] was Active. Besides, the result in [20] and in assay [21] was Active. Also, the Activity in assay [7] is 7.14%.
